Data taken from ChEMBL document CHEMBL4602726, “Discovery of the First Vitamin K Analogue as a Potential Treatment of Pharmacoresistant Seizures” (J Med Chem, 2020).

Tests used:
[1] = Toxicity in CF1 mouse assessed as induction of motor impairment during acute (1 hr) observation period by rotarod assay; conditions: CF1, mouse, in vivo
Procedure, shortened: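 Male CF-1 mice, ip dosing in miglyol 840/DMSO (95%/5%), up to 800 mg/kg. Rotarod at 6 rpm done 1 h after dosing, on the same animals just before 6 Hz testing. Falling three times within one minute scored as impaired; animals also inspected visually.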

[2] = Half life in mouse; type: ADME, organism-based; conditions: in vivo
Danio rerio [3] = species: Danio rerio; experiment: Anti-seizure activity in Zebrafish; type: functional, organism-based
Procedure, shortened: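 Single 7 dpf zebrafish larvae per well, pretreated 1 h at […] with compound (10 or 5 μM) in E3 buffer from DMSO stock. Then 15 mM PTZ added and movement tracked 15 min in 1-min bins. VPA 5 and 10 mM as positive controls, n=8 per group, one-way ANOVA.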

[4] = Toxicity in Zebrafish; design: species or system Danio rerio; conditions: in vivo, read-out: LD50 (the source's name)
Danio rerio [5] = species: Danio rerio; experiment: Anti-seizure activity in Zebrafish larvae assessed as reduction in PTZ-induced increase in total swimming distance in 15 mins at 5 uM pre-incubated for 1 hr prior to PTZ-induced seizure induction relative to control; type: functional; design: scale not given: the % may be the effect or the level left
Danio rerio [6] = species: Danio rerio; experiment: Anti-seizure activity in Zebrafish larvae assessed as reduction in PTZ-induced increase in total swimming distance in 15 mins at 10 uM pre-incubated for 1 hr prior to PTZ-induced seizure induction relative to control; type: functional; design: scale not given: the % may be the effect or the level left
[7] = Half life in CD1 mouse at 20 mg/kg, ip measured after 0.083 to 24 hrs by LC-MS/MS analysis; type: ADME, organism-based; conditions: in vivo
Procedure, shortened: (§1)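 Male CD-1 mice, 3 per route. Oral and ip at 20 mg/kg by gavage needle; iv at 5 mg/kg by tail vein. Vehicles were 20% DMA:40% PEG300:40% H2O for oral/iv and 5% DMSO:95% Neobee for ip. Blood sampled 0.083–24 h, plasma protein-precipitated with acetonitrile plus internal standard, LC-MS/MS (MRM). Non-compartmental analysis, linear trapezoidal AUC.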

[8] = Tmax in CD1 mouse at 20 mg/kg, ip measured after 0.083 to 24 hrs by LC-MS/MS analysis; type: ADME, organism-based; conditions: in vivo
[9] = Cmax in CD1 mouse at 20 mg/kg, ip measured after 0.083 to 24 hrs by LC-MS/MS analysis; type: ADME, organism-based; design: dose 20 mg/kg, route intraperitoneal; conditions: in vivo; procedure, shortened: as §1
[10] = AUClast in CD1 mouse at 20 mg/kg, ip measured after 0.083 to 24 hrs by LC-MS/MS analysis; type: ADME, organism-based; design: time lower 0.083 hr, dose 20 mg/kg, time upper 24 hr, route intraperitoneal; conditions: in vivo; procedure, shortened: as §1
[11] = Toxicity in mouse HT22 cells assessed as inhibition of cell viability at 50 uM incubated for 48 hrs by Cell-titer-Blue dye based fluorescence spectrophotometry relative to control; design: species or system HT-22; conditions: read-out: Activity
Procedure, shortened: (§2)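 HT-22 cells in DMEM high glucose with 10% FBS, 2000 per well. Serially diluted compound added after 12 h, incubated 48 h. […] Background subtracted, normalized to control wells.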

[12] = Toxicity in mouse HT22 cells assessed as inhibition of cell viability at 10 uM incubated for 48 hrs by Cell-titer-Blue dye based fluorescence spectrophotometry relative to control; design: species or system HT-22; conditions: read-out: Activity; procedure, shortened: as §2
Danio rerio [13] = species: Danio rerio; experiment: Increase in ATP concentration in zebrafish at 1 uM incubated for 24 hrs by fluorometric ATP assay relative to control; type: functional
Procedure, shortened: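 7 dpf zebrafish larvae, one per well, kept at 28.5°C for 24 h with compound in E3 buffer (DMSO stock). DMSO vehicle in control wells. Twelve fish per condition pooled, flash-frozen, homogenized in ATP buffer and centrifuged. ATP in the supernatant read by fluorescence at ex 535/em 587 nm, normalized to total protein (BCA), and expressed as nmole/mg relative to DMSO control. n = 7–13.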

Mus musculus = experiment: Anti-seizure activity in ip dosed CF1 mouse assessed as attenuation of psychomotor seizures at stimulus intensities of 42 mA at pre-treated at 1 hr before test by 6 Hz limbic seizure test relative to control; type: functional
[14] = Drug reactivity with 2-mercaptoethanol measured over 6 hrs; type: physicochemical

| SMILES | Activity (Danio rerio [5]) [%] | inhibition at 48 h, 50 µM [11] [%] | inhibition at 48 h, 10 µM [12] [%] | also measured |
| --- | --- | --- | --- | --- |
| CC[C@@H](C(N)=O)N1CCCC1=O | – | – | – | TD50 at 1 h [1]: > 500 mg/kg |
| C#CCNC1=CC(=O)c2ccccc2C1=O | 7.4 | – | – | half-life [2]: 66 min; EC50 (Danio rerio [3]): 20 µM; LC50 [4]: > 20 µM; Activity (Danio rerio [6]): 5.4%; half-life [7]: 66 min; Tmax [8]: 15 min; Cmax [9]: 1.49 µg/mL; AUC(0-t) [10]: 0.978 µg·h/mL |
| O=C1C=C(NCC2CC2)C(=O)c2ccccc21 | -10.1 | 54.1 | 16.8 | Activity (Danio rerio [6]): -10.1% |
| CCC(O)CNC1=CC(=O)c2ccccc2C1=O (stereo not drawn) | – | 69 | 38.6 | – |
| O=C1C=C(NCCC2CCCCC2)C(=O)c2ccccc21 | – | 2.09 | 0.07 | – |
| CC(C)(C)CNC1=CC(=O)c2ccccc2C1=O | – | 22.4 | 10.8 | – |
| O=C1C=C(NCCC2CC2)C(=O)c2ccccc21 | – | 56.4 | 34.7 | – |
| CC1=C(NCCC(C)(C)C)C(=O)c2ccccc2C1=O | 3.3 | 17.5 | 10.2 | – |
| CC(C)(C)CCCNC1=CC(=O)c2ccccc2C1=O | -3 | 6.75 | 3.81 | – |
| CC(C)(O)CCNC1=CC(=O)c2ccccc2C1=O | 9.5 | 59.7 | 25.5 | Activity (Danio rerio [6]): -5.6% |
| CC(C)=CCNC1=CC(=O)c2ccccc2C1=O | -4.4 | 38.3 | 15 | – |
| CC(C)CCCNC1=CC(=O)c2ccccc2C1=O | – | 21.3 | 28.8 | – |
| CC(O)CCNC1=CC(=O)c2ccccc2C1=O (stereo not drawn) | 0.78 | 64.2 | 19.4 | – |
| CC1=C(NCCC(C)C)C(=O)c2ccccc2C1=O | – | 21.4 | 11.2 | – |
| CC(C)CC(C)NC1=CC(=O)c2ccccc2C1=O (stereo not drawn) | – | 15 | 2.09 | – |
| O=C1C=C(NCCC2CCCC2)C(=O)c2ccccc21 | 45 | 43.8 | 35.4 | – |
| CN(CCCNC1=CC(=O)c2ccccc2C1=O)c1ccccc1 | 7.3 | 10.2 | 11.5 | – |
| O=C1C=C(NCCC2CCC2)C(=O)c2ccccc21 | – | 36.3 | 27.2 | Activity (Danio rerio [13]): 21.4% |
| CCN(C)CCNC1=CC(=O)c2ccccc2C1=O | – | 101 | 86.2 | – |
| O=C1C=C(NCC2CCC2)C(=O)c2ccccc21 | – | 62.3 | 33.7 | – |
| CCC(C)CNC1=CC(=O)c2ccccc2C1=O (stereo not drawn) | 23 | 41.2 | 14.8 | – |
| CC(C)(C)CCNC1=CC(=O)c2ccccc2C1=O | – | 17 | 11.9 | – |
| CN(C)CCNC1=CC(=O)c2ccccc2C1=O | – | 99.8 | 82.6 | – |
| CCN(CC)CCNC1=CC(=O)c2ccccc2C1=O | -7.2 | 100 | 83.8 | Activity (Danio rerio [6]): 27% |
| CN(C)CCCNC1=CC(=O)c2ccccc2C1=O | – | 96.7 | 74.5 | Activity (Danio rerio [6]): -2.9% |
| CC(CO)CCNC1=CC(=O)c2ccccc2C1=O (stereo not drawn) | -2.4 | 76.7 | 25.7 | Activity (Danio rerio [6]): 8.2% |
| C=C(C)[C@@H]1CCC(C)=C[C@H]1c1c(O)cc(CCCCC)cc1O [CANNABIDIOL] | – | – | – | ED50 (Mus musculus): 174 mg/kg |
| NC(=O)OCC(COC(N)=O)c1ccccc1 [FELBAMATE] | – | – | – | ED50 (Mus musculus): 97.5 mg/kg; TD50 at 1 h [1]: 452 mg/kg |
| CC1=CC(=O)c2ccccc2C1=O [MENADIONE] | – | – | – | half-life [2]: 27 min; EC50 (Danio rerio [3]): 3 µM; LC50 [4]: 6 µM; Drug metabolism [14]: Metabolite_Detected |
| CCCC(CCC)C(=O)O [VALPROIC ACID] | – | – | – | ED50 (Mus musculus): 289 mg/kg |
